In ChEMBL document CHEMBL4011629, “New Disubstituted Quindoline Derivatives Inhibiting Burkitt's Lymphoma Cell Proliferation by Impeding c-MYC Transcription” (J Med Chem, 2017):
The source made the active and inactive calls. The rule behind the calls is not given here.

What was measured:
[1] = Binding affinity to 5'-FAM labeled duplex DNA (unknown origin) by MST analysis
Method in brief: (§1)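 The DNA was annealed at 95 °C for 5 min, slowly cooled and held at 4 °C overnight. Ligand was run as a 12-point series, 0–20 μM for Pu27 and up to 200 μM for duplex. MST was measured, and KD was fitted to a Hill model from three replicates.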

[2] = Stabilization of 5'-FAM/3'-TAMRA labeled c-Myc Pu22 G-quadruplex DNA (unknown origin) assessed as change in melting temperature at 2 uM by FRET assay
Method in brief: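 FRET melting of FAM/TAMRA-labelled FPu22T (0.2 μM) in 10 mM Tris-HCl pH 7.4 with 2 mM KCl, ligand 2 μM, in a real-time PCR machine. Excitation 470 nm, emission 530 nm, read every 1 °C from 37 to 99 °C after 30 s hold at each step; ΔTm versus probe alone.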

[3] = Stabilization of c-Myc Pu27 G-quadruplex DNA (unknown origin) assessed as induction of parallel G-quadruplex formation in absence of K+ ions by CD spectroscopic analysis
[4] = Stabilization of c-Myc Pu27 G-quadruplex DNA (unknown origin) assessed as induction of parallel G-quadruplex formation in absence of K+ ions by CD spectroscopic analysis
Method in brief: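 CD spectra: Pu27 at 5 μM in 10 mM Tris-HCl pH 7.4 without or with 100 mM KCl, annealed 95 °C 5 min, slow-cooled, kept at 4 °C overnight, with ligand. Scanned 230–400 in a 4 mm quartz cuvette, 1 nm bandwidth and step, 0.5 s/point; buffer baseline subtracted.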

[5] = Binding affinity to 5'-FAM labeled c-Myc Pu27 G-quadruplex DNA (unknown origin) in presence of K+ ions by MST analysis; method in brief: as §1
[6] = system: Raji; experiment: Antiproliferative activity against human Raji cells after 48 hrs by MTT assay; assay type: functional, cell-based
Method in brief: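 RAJI cells were seeded at 5 × 10^3 cells per well and treated for 48 h, with a DMSO-matched control. MTT at 0.5 mg/mL was added for 4 h at 37 °C, followed by overnight lysis at 37 °C and absorbance at 570 nm. Each assay was done in triplicate. IC50 came from the dose-dependent percentage survival versus the control.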

[7] = Selectivity ratio of Kd for 5'-FAM labeled duplex DNA (unknown origin) to Kd for 5'-FAM labeled c-Myc Pu27 G-quadruplex DNA (unknown origin)
Method in brief: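 MST binding: FAM-Pu27 or FAM-duplex oligo at 10 μM in 10 mM Tris-HCl pH 7.4 with 150 mM KCl, annealed 95 °C 5 min, slow-cooled, held 4 °C overnight. Ligand titrated as a 12-point series, 0–20 μM for G4 or up to 200 μM for duplex. KD fitted with Hill model; three replicates.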

[8] = species: Homo sapiens; experiment: Stabilization of c-Myc G-quadruplex DNA in human Raji cells assessed as decrease in amplification of exon-1 at 1 uM after 12 hrs by RT-PCR method; assay type: cell-based
Method in brief: (§2)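 Cells treated 12 h with compound at various concentrations, untreated cells as control. Total RNA (2 μg) reverse-transcribed with oligo dT18 and M-MLV (42 °C 1 h). c-MYC exons 1 and 2, NM23-H2 and β-actin amplified by real-time PCR, products checked on 1% agarose gel. Three independent repeats, mean ± SEM, two-tailed unpaired t test versus untreated.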

[9] = species: Homo sapiens; experiment: Stabilization of c-Myc G-quadruplex DNA in human CA46 cells assessed as decrease in amplification of exon-1 at 1 uM after 12 hrs by RT-PCR method; assay type: cell-based; method in brief: as §2
[10] = Inhibition of NM23-H2 binding to 5'-FAM labeled c-Myc Pu27 G-quadruplex DNA (unknown origin) at 10 uM preincubated for 1 hr followed by NM23-H2 addition by electrophoretic mobility shift assay relative to control
Method in brief: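 Annealed labeled Pu27 (1.5 μM) preincubated 1 h at 25 °C with 10 μM ligand or 5% DMSO. Recombinant His-tagged NM23-H2 (0.5 μM, E. coli BL21, nickel-purified) then added for 1 h at 37 °C. Complexes resolved on 5% native polyacrylamide gel in 0.5× TBE at 4 °C. Inhibition taken as loss of complex band intensity versus no-compound band set at 100%. Run three times.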

[11] = species: Homo sapiens; experiment: Effect on c-Myc DNA translocated chromosome product in human CA46 cells assessed as decrease in amplification of exon-2 at 1 uM after 12 hrs by RT-PCR method; assay type: cell-based; method in brief: as §2
[12] = species: Homo sapiens; experiment: Effect on c-Myc DNA translocated chromosome product in human Raji cells assessed as decrease in amplification of exon-2 at 1 uM after 12 hrs by RT-PCR method; assay type: cell-based; method in brief: as §2

Activity [1] | ΔTm [2] [°C] | Activity [3] | Activity [4] | Activity [5] | IC50 [6] [nM] | Selectivity ratio [7] | Kd [5] [nM] | Structure (SMILES) | Activity [8] | Activity [2] | Activity [9] | inhibition [10] | Activity [11] | Activity [12]
Active | 35.2 | Active | Active | Active |  |  |  | C[n+]1c2ccccc2c(NCCCN2CCCCC2)c2oc3ccc(OCC(=O)NCCCN4CCCCC4)cc3c21 |  |  |  |  |  | 
 | 13.5 | Active | Active |  | 1000 to 4000 | 2.5 to 10.1 | 1300 to 4900 | CN(C)CCCNc1c2ccccc2nc2c1oc1c(OCCCN(C)C)cccc12 |  |  |  |  |  | 
 | 13.5 to 36.7 | Active | Active | Active | 1000 to 4000 | 2.9 to 9.7 |  | CN(C)CCNC(=O)COc1ccc2oc3c(NCCN(C)C)c4ccccc4nc3c2c1 |  |  |  |  |  | 
Active | 13.5 to 36.7 | Active | Active | Active |  |  |  | CN1CCN(CCNC(=O)COc2ccc3oc4c(NCCN5CCN(C)CC5)c5ccccc5[n+](C)c4c3c2)CC1 |  |  |  |  |  | 
 | 13.5 to 36.7 | Active | Active |  | 1000 to 4000 | 2.5 to 10.1 | 1300 to 4900 | CN(C)CCNc1c2ccccc2nc2c1oc1ccc(OCCN(C)C)cc12 |  |  |  |  |  | 
Active | 35.6 | Active | Active | Active |  |  |  | CN(C)CCCNC(=O)COc1ccc2oc3c(NCCCN(C)C)c4ccccc4[n+](C)c3c2c1 |  |  |  |  |  | 
Active | 30 | Active | Active | Active |  |  |  | C[n+]1c2ccccc2c(NCCN2CCCCC2)c2oc3ccc(OCC(=O)NCCN4CCCCC4)cc3c21 |  |  |  |  |  | 
Active | 13.5 to 36.7 | Active | Active |  |  |  | 800 | CCN(CC)CCNC(=O)COc1ccc2oc3c(NCCN(CC)CC)c4ccccc4[n+](C)c3c2c1 |  |  |  |  |  | 
 | 13.5 to 36.7 | Active | Active | Active | 1000 to 4000 | 2.9 to 9.7 |  | O=C(COc1ccc2oc3c(NCCN4CCCCC4)c4ccccc4nc3c2c1)NCCN1CCCCC1 |  |  |  |  |  | 
Active | 36.1 | Active | Active | Active |  |  |  | C[n+]1c2ccccc2c(NCCCN2CCOCC2)c2oc3ccc(OCC(=O)NCCCN4CCOCC4)cc3c21 |  |  |  |  |  | 
Active | 33.1 to 36.7 | Active | Active | Active |  |  |  | CN(C)CCCNc1c2ccccc2[n+](C)c2c1oc1ccc(OCC[N+](C)(C)C)cc12 |  |  |  |  |  | 
Active | 13.5 to 36.7 | Active | Active | Active |  |  |  | CN(C)CCNC(=O)COc1ccc2oc3c(NCCN(C)C)c4ccccc4[n+](C)c3c2c1 |  |  |  |  |  | 
Active | 13.5 to 36.7 | Active | Active |  |  |  | 700 | CCN(CC)CCCNC(=O)COc1ccc2oc3c(NCCCN(CC)CC)c4ccccc4[n+](C)c3c2c1 |  |  |  |  |  | 
 | 13.5 to 36.7 | Active | Active | Active | 1000 to 4000 | 2.9 to 9.7 |  | CCN(CC)CCCNC(=O)COc1ccc2oc3c(NCCCN(CC)CC)c4ccccc4nc3c2c1 |  |  |  |  |  | 
Active | 33.1 to 36.7 | Active | Active | Active |  |  |  | CN(C)CCNc1c2ccccc2[n+](C)c2c1oc1ccc(OCC[N+](C)(C)C)cc12 |  |  |  |  |  | 
 | 22.1 to 25.2 | Active | Active |  | 1000 to 4000 | 2.5 to 10.1 | 1300 to 4900 | CN(C)CCCNc1c2ccccc2nc2c1oc1ccc(OCCN(C)C)cc12 |  |  |  |  |  | 
 | 21.2 | Active | Active | Active | 1000 to 4000 | 2.9 to 9.7 |  | CN(C)CCCNC(=O)COc1ccc2oc3c(NCCCN(C)C)c4ccccc4nc3c2c1 |  |  |  |  |  | 
 | 22.1 to 25.2 | Active | Active |  | 1000 to 4000 | 2.5 to 10.1 | 1300 to 4900 | CN(C)CCCNc1c2ccccc2nc2c1oc1ccc(OCCCN(C)C)cc12 |  |  |  |  |  | 
 | 13.5 to 36.7 | Active | Active | Active | 1000 to 4000 | 2.9 to 9.7 |  | CCN(CC)CCNC(=O)COc1ccc2oc3c(NCCN(CC)CC)c4ccccc4nc3c2c1 |  |  |  |  |  | 
 | 22.1 to 25.2 | Active | Active |  | 1000 to 4000 | 2.5 to 10.1 | 1300 to 4900 | CN(C)CCCNc1c2ccccc2nc2c1oc1cc(OCCN(C)C)ccc12 |  |  |  |  |  | 
Active | 33.1 to 36.7 | Active | Active | Active |  |  |  | CN(C)CCCNc1c2ccccc2[n+](C)c2c1oc1ccc(OCC3CC[N+](C)(C)CC3)cc12 |  |  |  |  |  | 
 | 22.1 to 25.2 | Active | Active |  | 1000 to 4000 | 2.5 to 10.1 | 1300 to 4900 | CN(C)CCCNc1c2ccccc2nc2c1oc1cc(OCCCN(C)C)ccc12 |  |  |  |  |  | 
Active | 33.1 to 36.7 | Active | Active | Active |  |  |  | CN(C)CCCNc1c2ccccc2[n+](C)c2c1oc1ccc(OCCC[N+](C)(C)C)cc12 |  |  |  |  |  | 
 | 18.6 | Active | Active |  | 1000 to 4000 | 2.5 to 10.1 | 1300 to 4900 | CN(C)CCCNc1c2ccccc2nc2c1oc1c(OCCN(C)C)cccc12 |  |  |  |  |  | 
Active | 28.4 | Active | Active | Active |  |  |  | C[n+]1c2ccccc2c(NCCN2CCOCC2)c2oc3ccc(OCC(=O)NCCN4CCOCC4)cc3c21 |  |  |  |  |  | 
Active | 13.5 to 36.7 | Active | Active | Active |  |  |  | CN(C)CCCCNC(=O)COc1ccc2oc3c(NCCCCN(C)C)c4ccccc4[n+](C)c3c2c1 |  |  |  |  |  | 

Structure (SMILES) | Activity [1] | ΔTm [2] [°C] | Activity [3] | Activity [4] | Activity [5] | IC50 [6] [nM] | Selectivity ratio [7] | Kd [5] [nM] | Activity [8] | Activity [2] | Activity [9] | inhibition [10] | Activity [11] | Activity [12]
CN(C)CCCNc1c2ccccc2nc2c1[nH]c1ccccc12 |  |  |  |  |  |  | 1.02 | 7800 | Active | Active | Active | Active | Active | Active
